Yeast growth inh: growth inhibitors of yeast BB579 in restrictive medium, primary screen, yeast lifespan-shortening project, S. cerevisiae | OD615, 48 h | inhibition, % at 10 µM | 0.51% of 140,000 active | AID 804, 2007;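 active = inhibition above a set limit, 3 SD over the mean compound inhibition, cut at about 44% in these data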
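Test system: Saccharomyces cerevisiae DeaD strain BB579, replicative lifespan model yeast | Buffer or medium: Restrictive CSMM-D medium | Doses: One dose, 10 µM compound with 0.25% DMSO | Incubation: 48 h exposure, 30 °C | Detection: Culture absorbance at 615 nm | Control set: Amphotericin B at 10 µg/mL as positive control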
RAM inhibit: inhibitors of the yeast RAM network, primary screen, dse1pr::URA3 reporter, 5-FOA selection; 1.8% of 190,000 active; inhibition, % at 50 µM; S. cerevisiae dse1pr::URA3 reporter, 5-FOA growth OD615, 2 d; analog-sensitive cbk1-as2 kinase mutant strain;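 active = inhibition above a set limit, 3 SD over mean compound inhibition, cut at about 8.4% in these data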;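 note: 0% = DMSO-only wells with no growth and 100% = 10 µM 1-NA-PP1 full growth; inhibition rescues growth on 5-FOA so higher OD means more RAM inhibition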
Measles CPE: compounds protecting cells from measles virus cytopathic effect, primary screen, measles RdRp inhibitor project, single point, MLSMR library, absorbance | Measles virus-infected cells, CPE protection | protection (pct of control), % at 4 µM | 1.5% of 140,000 active; in the data active = protection mostly above about 24%, no sharp cut-off; inactive = mostly below about 26%
Yeast life ext: compounds extending yeast replicative lifespan, primary screen, S. cerevisiae, OD615; S. cerevisiae growth with nicotinamide; deaD strain in restrictive glucose medium; inhibition of the nicotinamide effect, % at 10 µM; 0.68% of 130,000 active;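 active = inhibition above a set limit, placed 3 SD over the median of all compounds, cut at about 26% in these data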;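 note: 0% = nicotinamide-treated wells and 100% = cells grown without nicotinamide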
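Assay system: engineered S. cerevisiae DeaD replicative-lifespan strain, galactose-grown log-phase cells; medium: restrictive CSMM-D dextrose medium; also added: nicotinamide, 1.5 mM, co-present with compound; schedule: 48 h compound exposure at 30 °C, humidified; detection: absorbance at 615 nm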
hDAT+cocaine: changed hDAT dopamine uptake under cocaine IC80, either direction, primary screen, cocaine antagonist project, cell-based, LLC-PK1 hDAT, [14C]-dopamine uptake, MLSMR. Sodium-dependent dopamine transporter (Homo sapiens), Q01959. LLC-PK1 hDAT cells, [14C]-dopamine uptake with cocaine IC80; actives deviate in either direction. B-score at 10 µM. 1.3% of 110,000 active;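 active = Z score or B-score, a plate-position-corrected score, falls beyond the plate's 99.7% confidence bounds, in either direction; inactive = both scores lie inside the 99.7% bounds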;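 note: scored against the spread of the other compound wells on the same plate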
Target sequence (Q01959 whole entry, looked up): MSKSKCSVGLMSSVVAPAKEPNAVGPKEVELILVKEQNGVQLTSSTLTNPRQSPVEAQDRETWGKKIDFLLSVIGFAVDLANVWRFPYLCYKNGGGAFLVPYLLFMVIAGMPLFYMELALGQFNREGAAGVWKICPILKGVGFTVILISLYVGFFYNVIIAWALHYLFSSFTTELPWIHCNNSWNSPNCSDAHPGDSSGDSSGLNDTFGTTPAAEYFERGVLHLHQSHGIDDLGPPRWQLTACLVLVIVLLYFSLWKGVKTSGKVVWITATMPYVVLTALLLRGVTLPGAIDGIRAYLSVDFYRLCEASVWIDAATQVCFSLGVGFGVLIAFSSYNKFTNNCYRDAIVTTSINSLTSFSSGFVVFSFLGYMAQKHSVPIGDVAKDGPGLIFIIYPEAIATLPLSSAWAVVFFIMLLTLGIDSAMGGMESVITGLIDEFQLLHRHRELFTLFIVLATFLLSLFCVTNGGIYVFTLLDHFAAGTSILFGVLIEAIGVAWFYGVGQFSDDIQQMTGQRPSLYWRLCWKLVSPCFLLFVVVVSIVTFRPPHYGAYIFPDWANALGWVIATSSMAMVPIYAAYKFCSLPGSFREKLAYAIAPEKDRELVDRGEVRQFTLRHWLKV
WT yeast gro inh: growth inhibition of WT strain, primary screen, mitochondrial fusion inhibitor project, WT and mutant strains, chemical genetic; 2.1% of 190,000 active; inhibition, % at 10 µM; AID 1362, 2008; mitochondrial fusion phenotypic screen; in the data active = inhibition above about 58%; tested in S. cerevisiae
Starred values were filed as active, the others as inactive; / = not tested or not shown. Shown are actives, neighbours in structure and some others; about 6.1% of the full set was active somewhere.

SMILES	Yeast growth inh	RAM inhibit	Measles CPE	Yeast life ext	hDAT+cocaine	WT yeast gro inh
Cc1ccc(C)c(N2CCN(C(=O)CNS(=O)(=O)c3cccs3)CC2)c1	-55	3	23	-11	1.7*	11
O=[N+]([O-])c1cc(S(=O)(=O)C(F)(F)F)ccc1Sc1nc2ccccc2s1	-22	8.5*	1	21	-1.9	72
COC(=O)c1ccc(NC(=O)CNc2ccccc2)cc1	/	1	/	/	/	2
CCc1cccc(C)c1NC(=S)N(CCCN1CCOCC1)Cc1cccnc1	/	3	/	/	/	-4
CCOc1cc(/C=N/Nc2ccccc2Cl)ccc1OCC(=O)O	96*	-2	3	-9	/	12
CC(C)(C)C1=C(C#N)C(c2cc3c(cc2Br)OCO3)C(C#N)=C(N)O1 (stereo not given)	/	/	/	/	-0.63	/
COCCCn1c(-c2ccco2)nc2ccccc2c1=O	-30	1	29*	-23	0.11	-10
O=C(CCOc1ccccc1)NCC(c1ccco1)N1CCCCC1 (stereo not given)	0	1	13	-5	-0.61	-17
O=c1[nH]cnc2c1cnn2Cc1ccccc1	6	0	12	-3	0.13	18
O=c1[nH][nH]c(-c2ccccc2)c1C=Nc1ccccc1	-23	4	17	-17	/	80*
COC(=O)c1ccc(NC2=C(Cl)C(=O)OC2OC(=O)c2ccccc2)cc1 (stereo not given)	/	4	/	/	/	-12
Cc1cccc(C)c1NC(=O)COC(=O)C1CC(=O)N(Cc2ccccc2)C1 (stereo not given)	/	1	/	/	/	-13
COC(=O)c1ccc(COC(=O)c2ccccn2)cc1	-11	-1	5	-2	-0.12	17
O=C(Nc1cccc([N+](=O)[O-])c1)c1ccncc1	-25	5	6	-1	/	7
O=C(CCCCCCCC(=O)c1ccccc1)c1ccccc1	/	0	/	/	/	-8
O=C(COC(=O)c1cccnc1Nc1cccc(C(F)(F)F)c1)NCCN1C(=O)CSC1=O	-26	0	15	-16	3.5*	10
CS(=O)(=O)N(Cc1ccccc1)c1ccc(C(=O)NCc2ccccc2)cc1	-13	7	44*	-7	0.027	-16
CC(/C=C/c1ccccc1)=N\NC(N)=S	-3	1	14	-10	-0.064	18
Cc1cccc(-c2noc(CN(C(=O)CCc3ccccc3)C(C)C)n2)c1	-18	2	23	11	0.62	58
N#CC1=C(S)N(c2ccc(F)cc2)C2(CCCCC2)NC1=O	/	0	/	/	/	-5
COc1ccc(CCN(Cc2cc3cc(C)cc(C)c3nc2Cl)C(=O)C2CC2)cc1	-4	11*	11	-5	/	68*
Cc1ccc(N/N=C(\C#N)C(=N)N2CCOCC2)cc1	-28	3	5	3	/	-11
CCCOc1ccc(Cn2c(=O)oc3ccc(C)cc32)cc1OC	-37	8.6*	11	/	0.022	9
Cc1ccc(-c2nnn(CC(=O)N(CC3CCCO3)C(C(=O)NCC3CCCO3)c3ccc(F)cc3)n2)o1 (stereo not given)	-27	2	42*	/	0.12	-19
Cc1cnn(C(=S)NCc2ccc(Cl)cc2)c1	2	1	23	5	-1.6	68*
SMILES	Yeast growth inh	RAM inhibit	Measles CPE	Yeast life ext	hDAT+cocaine	WT yeast gro inh
CSc1sc(C(=O)NN)c2c1C(O)CCC2 (stereo not given)	/	/	/	/	0.18	/
COc1cccc(-c2cc3nc(-c4ccccc4)cc(N4CCCC(O)C4)n3n2)c1 (stereo not given)	/	0	/	/	/	69*
Cc1ccc(S(=O)(=O)c2ccc(Oc3cccc(C)c3)cc2)cc1	-17	7	5	-12	0.96	13
COc1cc(S(=O)(=O)NC(C)C)ccc1Cl	-13	0	33*	-4	-0.41	-12
CCc1ccc2c(CN3CCN(S(=O)(=O)c4cccs4)CC3)cc(=O)oc2c1	-11	4	19	2	/	10
CC(C)c1noc2ncc(C(=O)c3cc(Cl)cc(Cl)c3O)cc12	-22	0	4	64*	-0.49	16
COCCN(CC(=O)NC1CCCCC1)C(=O)/C=C/C(=O)c1ccc(OC)cc1O	/	5	/	/	/	-5
O=C(C(=O)N1CCCc2ccccc21)N1CCCc2ccccc21	-8	0	10	1	/	13
CC(C)Cc1nc(N2CCN(C(=O)c3ccco3)CC2)c(C#N)c2c1CCC2	-25	9.2*	9	-19	1.2	-3
CCOC(=O)CSc1nc2c(sc(=S)n2Cc2ccco2)c(=O)n1-c1ccccc1	-54	7	2	1	-0.044	8
O=C(Nc1ccc(F)cc1F)c1ccc(COc2c(F)c(F)cc(F)c2F)o1	-38	8.6*	4	-13	0.2	12
CC(=O)CCC(=O)OCC(=O)Nc1ccc(SC(F)F)cc1	/	1	/	/	/	14
Cc1ccc(C(c2nnnn2CCc2ccccc2)N2CCC(C)CC2)cc1 (stereo not given)	-47	1	3	/	0.82	74*
CCN(CCNC(=O)Nc1ccc(Cl)cc1)c1ccccc1	-16	1	6	-25	-0.14	41
O=C(c1cc(-c2ccccc2)nc2ccccc12)N1CCCc2ccccc21	-25	5	18	4	/	63*
CCOc1ccc(C(=O)NCc2ccccc2OC)cc1	-5	2	9	-5	/	11
C=CCOc1c(CNn2nnnc2N)cccc1OC	9	-1	42*	/	-0.16	-11
Cn1c(=O)c(C(=O)Nc2ncccc2O)c(O)c2ccccc21	8	-1	7	3	2.2*	-4
CC1CCCN(Cc2nc3c(c(=O)n(C)c(=O)n3C)n2CC(N)=O)C1 (stereo not given)	-42	2	0	-3	0.21	98*
O=C(NC1=NCCS1)C1CC2CCC1C2 (stereo not given)	-12	-1	14	3	0.13	19
S=C(NCc1ccco1)N1CCN(C(c2ccccc2)c2ccccc2)CC1	-27	0	24	-1	-0.0029	64*
O=C(CN1CCCCC1)N1CCCc2c1c(=O)oc1ccc(OCc3ccccc3)cc21	6	0	23	/	0.55	8
O=C(CCc1ccccc1)NNC(=S)NC(=O)c1ccc(Cl)cc1	-31	2	5	-3	-0.022	65*
O=C(Nc1ccc(Cl)c(C(F)(F)F)c1)c1ccco1	-16	-1	3	-11	1.2	72*
CC(C)OC(=O)C(C)Oc1ccc(C(=O)NCCc2ccccc2)cc1 (stereo not given)	1	0	3	-16	-7.1*	8
COc1ccc(-n2cc(CNC3CCN(C)CC3)c(-c3cccc(F)c3)n2)cc1	/	0	/	/	/	59*

Compound activity (PubChem BioAssay)
